From PubChem BioAssay
STK33 inh – inhibitors of purified STK33 kinase, primary screen, biochemical, ADP-Glo luminescence, homogeneous, cell-free; Serine/threonine-protein kinase 33 (Homo sapiens), Q9BYT3; AID 2661, 2010; hit rate 0.073% among 320,000; MBP phosphorylation; inhibition, % at 10 µM;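 active = inhibition at or above 25%, using the most active replicate where run in duplicate; inactive = inhibition below 25%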
Target sequence (Q9BYT3 whole entry, looked up): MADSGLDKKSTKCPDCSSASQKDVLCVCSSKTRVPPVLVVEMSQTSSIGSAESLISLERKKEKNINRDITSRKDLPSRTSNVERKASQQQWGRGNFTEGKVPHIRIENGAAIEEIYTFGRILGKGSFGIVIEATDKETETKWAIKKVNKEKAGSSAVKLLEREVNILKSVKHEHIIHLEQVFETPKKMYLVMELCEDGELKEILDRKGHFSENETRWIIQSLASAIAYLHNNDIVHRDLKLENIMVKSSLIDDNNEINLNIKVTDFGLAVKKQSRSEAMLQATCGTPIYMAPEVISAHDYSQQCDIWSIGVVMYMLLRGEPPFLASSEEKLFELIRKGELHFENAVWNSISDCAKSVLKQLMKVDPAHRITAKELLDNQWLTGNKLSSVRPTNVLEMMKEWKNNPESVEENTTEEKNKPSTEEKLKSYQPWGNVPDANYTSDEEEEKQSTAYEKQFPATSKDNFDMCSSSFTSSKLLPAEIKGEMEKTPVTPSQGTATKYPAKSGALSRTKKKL
GSK3 alpha inh – blockers of GSK3A enzyme activity – biochemical, luminescence, cell-free homogeneous, HTS, primary screen. inhibition, % at 10 µM. AID 2650, 2010. GSK-3 alpha kinase, ADP-Glo luminescence, 60 min. hit rate 0.1% among 320,000;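 active = more than half of replicates show inhibition above 20%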;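 also: GST-tagged GSK-3 alpha with peptide substrate and 25 µM ATP; 0% = DMSO neutral wells and 100% = GW8510 positive control wells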
Dyrk1A ADPGlo – rat Dyrk1A kinase inhibitors, primary screen, biochemical, single point, plate reader | ADP-Glo luminescence, NFATc1 peptide | inhibition, % at 12.5 µM | hit rate 0.43% among 310,000 | AID 504441, 2011; in the data active = inhibition above about 50%;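 also: plate controls were vehicle with enzyme for no effect and no enzyme for full effect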
GSK3beta inhib – human GSK3beta kinase inhibitors, primary screen, biochemical, cell-free homogeneous, HTS; GST-GSK3beta kinase, ADP-Glo luminescence, 60 min; hits give low values; activity score (negative = inhibition), % at 10 µM; hit rate 0.038% among 300,000;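 active = more than half of replicate wells score below -50%, meaning over 50% inhibition versus plate controls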;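 also: 0% = median DMSO wells and -100% = median GW8510 positive control wells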
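Assay system: GST-fused GSK3beta enzyme, cell-free / Medium: Tris pH 7.5 buffer with MgCl2, DTT, BSA, heparin / Also added: peptide substrate plus 25 µM ATP (final) / Compound: 10 µM single point / Timing: kinase reaction with compound 60 min at room temperature / Detection: ADP-Glo luminescence / Benchmarks: DMSO neutral wells and GW8510 at 20 µM as positive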
CDK5 inh – inhibitors of human CDK5/p35 kinase, primary screen, biochemical, single concentration | Cyclin-dependent kinase 5 (Homo sapiens) + Cyclin-dependent kinase 5 activator 1 (Homo … | Recombinant CDK5/p35, ADP-Glo luminescence, 60 min | inhibition, % at 10 µM | hit rate 0.01% among 330,000 | AID 488839, 2010;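 active = highest replicate inhibition of at least 50% and at least 75% of replicates reaching 50%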;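 also: plate controls were DMSO neutral control for no effect and GW8510 at 10 µM for full effect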
ADP-Glo artifact – ADP-Glo luciferase interference without Dyrk1A, dose response, artefact control for Dyrk1A inhibitor project, biochemical, luminescence, cherry-pick, set 02; shares compounds with Dyrk1A ADPGlo; AC50, µM (top dose mostly 12 µM), without a hit: at the highest dose activity change, negative = inhibition; ADP-Glo luciferase artifact assay, no Dyrk1A; 1,300 tested, under 10 active;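 active = fitted half-maximal dose AC50 no more than ten times the top valid tested dose, with luminescence dropping as dose rises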
* marks the source's active call; other numbers are inactive results; x = no result given. The full list was thinned out, with hits kept by preference.

SMILES	STK33 inh	GSK3 alpha inh	Dyrk1A ADPGlo	GSK3beta inhib	CDK5 inh	ADP-Glo artifact
Cn1c2ccccc2c(=O)c2c(=O)n(Cc3ccco3)c(-c3ccc(Cl)cc3Cl)nc21	-2	-2	x	4	x	x
Cc1[nH]ccc2c1[nH]c1cc(=O)ccc12	3	4	93*	0	9	8%
CC(=O)N(/N=C1\Sc2ccccc2C1=O)c1cccc(C)c1	1	1	50*	-1	3	7%
CC(C)C1CCN(C(=O)C2CCC(=O)N(CCc3ccc(Cl)cc3)C2)CC1 (centres undefined)	3	2	2	-4	1	x
Cc1oc2ccc(O)c(CN3CCOCC3)c2c1C(=O)c1ccc(Cl)cc1	-1	9	9	1	1	x
Cc1cc2nncn2c2ccccc12	1	-4	57*	1	1	9%
OCc1cc(C(O)CNCCCCCCOCCCCc2ccccc2)ccc1O (centres undefined)	0	9	53*	0	1	9%
COC(=O)c1oc2ccc(OC)cc2c1N	1	5	70*	-7	1	11%
CCCN(CCC)CCNC(=O)c1cc2c(=O)n(C)c3ccccc3c2n1C	2	3	70*	1	2	10%
Cc1occc1C(=O)/C(C#N)=C/c1ccc(O)c(Br)c1	4	-1	67*	1	2	7%
O=[N+]([O-])c1ccc2c(c1)C(=NO)c1cc(F)ccc1-2	x	x	68*	x	4	12%
c1ccc2c3c([nH]c2c1)-c1[nH]ncc1CC3	32*	36	56*	0	8	10%
NC(=O)c1c(NC(=O)c2ccc(N3C(=O)CCC3=O)cc2)sc2c1CCCC2	6	1	60*	x	4	13%
COc1ccc(CNC(=O)C(CC(C)C)NC(=O)c2ccccc2C)cc1 (centres undefined)	0	2	7	-4	-10	x
COc1ccccc1C(=O)N/N=C(\C)c1ccc(NC(=O)C2CC2)cc1	-2	-3	6	2	2	x
S=c1[nH]cc(-c2ccc(Cl)cc2)n1Cc1ccccc1	-1	0	55*	1	1	9%
c1ccc(-c2nnc(-c3ccccc3)c(-c3c[nH]c4ccccc34)n2)cc1	2	3	2	-4	0	x
CCO/C(=C/c1sc2ccc(OC)cc2[n+]1CCCS(=O)(=O)[O-])CC	1	4	57*	0	-5	9%
NC(=O)c1cc(Br)cc2c3c([nH]c12)CCCC3	9	36	55*	3	1	7%
Cc1cccc(C)c1OCCOC(=O)c1n[nH]c2ccccc12	-3	-1	60*	0	-1	9%
CCOC(=O)CSC1=NC(=O)/C(=C/c2ccc(Br)cc2)S1	0	-3	x	6	-1	x
CCn1c2ccccc2c2nc3cc(C(=O)O)ccc3nc21	x	x	62*	x	0	10%
O=C(Nc1cccc(Cl)c1)Nc1nccs1	4	13	59*	-2	1	11%
CCOc1ccc(CCNC(=O)CCC(=O)N2CCOc3ccccc32)cc1OCC	-1	-1	4	5	-3	x
CCOc1ccc(CCNC(=O)Cn2nc(C)c3c(C)n(-c4ccccc4)nc3c2=O)cc1	-1	-2	3	-8	3	x
SMILES	STK33 inh	GSK3 alpha inh	Dyrk1A ADPGlo	GSK3beta inhib	CDK5 inh	ADP-Glo artifact
O=c1cc(-c2ccc(O)cc2)oc2c1ccc1ccccc12	-2	-3	x	x	-3	x
CCOc1ccc(S(=O)(=O)N2CCN(Cc3ccc4c(c3)OCO4)CC2)cc1C	-2	-3	0	-2	-1	x
CN(C)S(=O)(=O)c1ccc(Cl)c(C(=O)Nc2cccc3ncccc23)c1	9	-1	85*	x	4	7%
CCc1c(O)nc(SCC(=O)Nc2nc3ccccc3s2)n(-c2ccccc2)c1=O	3	-4	x	1	-1	x
C[C@@H]1O[C@@H](O[C@H]2[C@H](O)[C@@H](O)[C@H](Oc3c(-c4ccc(O)cc4)oc4cc(O)cc(O)c4c3=O)O[C@@H]2CO)[C@H](O)[C@H](O)[C@H]1O	2	-3	6	x	2	x
Cc1c(-c2cccc(Cl)c2)nc2ccccc2c1C(=O)OCC(=O)Nc1ccc2c(c1)OCO2	-2	0	-1	1	1	x
O=C1c2c(O)ccc(O)c2C(=O)c2c(NCCNCCO)ccc(NCCNCCO)c21	66*	62*	52*	x	1	3%
COc1cccc(C(=O)Nc2ccc(F)c(F)c2F)c1	-1	-1	51*	1	-1	8%
CC(C)Oc1ccc(C(CC(=O)NCc2ccco2)c2ccccc2)cc1 (centres undefined)	-1	-2	55*	-2	-1	7%
COc1ccc(-c2nc(N)ncc2-c2ccccc2)c(O)c1	4	3	-1	4	1	x
COc1ccc(-c2cn[nH]c2C)cc1	9	3	63*	5	3	8%
c1cnc2ccc(-c3ccc4ncccc4c3)cc2c1	12	-1	87*	1	3	9%
CC(=O)Oc1ccc2occ(C(=O)c3cccs3)c2c1	0	43	10	-17	-3	x
O=C(Nc1nc2ccc(Cl)cc2s1)C1CCCO1 (centres undefined)	9	1	76*	-4	-2	9%
COc1ccc2oc(C(=O)N3CCc4ccccc43)c(C)c2c1	0	1	-3	0	4	x
NC1=NC(=O)/C(=C/c2ccc(-c3ccc(S(N)(=O)=O)cc3)o2)S1	0	65*	77*	-2	40	13%
CCC(=O)Nc1nc(-c2ccc3c(c2)OCCO3)cs1	1	-2	52*	2	-4	11%
CC(=O)Nc1ccc(C(=O)CN2CCN(c3ccccc3)CC2)cc1	1	-2	1	x	1	x
CSc1nc(O)c(/C=C2\C=Nc3ccccc32)[nH]1	9	39	57*	-21	2	8%
Cc1cccc(Cl)c1OCCCCn1ccnc1	3	5	56*	1	1	11%
Clc1c(Cl)c(Cl)c2n[nH]nc2c1Cl	4	6	80*	1	1	10%
NC(=O)CC(NC(=O)c1cccc(Br)c1)c1ccc(N2CCN(c3ccccn3)CC2)c([N+](=O)[O-])c1 (centres undefined)	0	-2	54*	-2	0	10%
COc1ccccc1Nc1nc(NCCC(C)C)nc(N)c1[N+](=O)[O-]	-4	16	x	-13	x	x
